≈ marks a conversion by molar mass, not a printed value. Calls of active or inactive are those of the source. The calls are words filed in the database; no cut-off is given here.
What was measured:
Format in all cases: functional
[1] = tested on: Candida albicans; experiment: Antimicrobial activity against Candida albicans ATCC 14053 at 100 ug/disk; settings: for zone of inhibition at 100 µg/disc: read-out: IZ
[2] = tested on: Aspergillus flavus; experiment: Antifungal activity against Aspergillus flavus NRRL 6541 at 200 ug/disk; settings: read-out: IZ
In short: (§1)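 Agar disk diffusion at 200 µg/disk against each fungal strain, scored as the inhibition zone diameter in mm.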

[3] = tested on: Staphylococcus aureus; experiment: Antibacterial activity against Staphylococcus aureus ATCC 29213 at 100 ug/disk; settings: for zone of inhibition at 100 µg/disc: read-out: IZ
[4] = tested on: Bacillus subtilis; experiment: Antibacterial activity against Bacillus subtilis ATCC 6051 at 50 ug/disk; settings: read-out: IZ
In short: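 Standard paper-disk agar diffusion test at 50 µg per disk; activity read as the diameter of the inhibition zone in mm.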

[5] = tested on: Fusarium verticillioides; experiment: Antifungal activity against Fusarium verticillioides NRRL 25457 at 200 ug/disk; settings: read-out: IZ; in short: as §1
[6] = tested on: Aspergillus flavus; experiment: Antifungal activity against Aspergillus flavus NRRL 6541 after 48 hrs; settings: NRRL 6541, 48 h
In short: (§2)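 Broth microdilution in 96-well plates at 1, 3, 5, 10 and 25 µg/mL, with eight replicate wells per level. Compound in MeOH was dried in the well, redissolved in 10 µL MeOH, then 200 µL potato dextrose broth with about 8000 conidia was added (about 4 × 10^4/mL). For A. flavus, conidia came from 14-day PDA cultures at 25 °C and were filtered through cheesecloth. Plates were incubated 48 h at 25 °C and read on a plate reader every 8-16 h against MeOH-only controls. MIC is the lowest level with no growth. Nystatin was the positive control. F. verticillioides was run analogously.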

[7] = tested on: Fusarium verticillioides; experiment: Antifungal activity against Fusarium verticillioides NRRL 25457 after 48 hrs; settings: NRRL 25457, 48 h; in short: as §2
[8] = tested on: Aspergillus flavus; experiment: Antifungal activity against Aspergillus flavus NRRL 6541 at >25 ug/mL after 48 hrs relative to control; settings: in the assay text read “25 ug/mL” for “>25 ug/mL”; in short: as §2

SMILES	zone of inhibition at 100 µg/disc [1] [mm]	zone of inhibition at 200 µg/disc [2] [mm]	zone of inhibition at 100 µg/disc [3] [mm]	zone of inhibition at 50 µg/disc [4] [mm]	zone of inhibition at 200 µg/disc [5] [mm]	MIC [6] [µg/mL]	MIC [7] [µg/mL]	Activity [1]	Activity [3]	Activity [8] [%]
O=C1C=CC2(Oc3cccc4cccc(c34)O2)[C@H]2[C@H]1[C@@H](O)C=C[C@H]2O [DECASPIRONE A]	30	20	41	39	20	10 (≈ 29.7 µM)	5 (≈ 14.9 µM)			
CC(=O)O[C@H]1C=C[C@@H](O)[C@@H]2[C@@H]1[C@@H](O)C=CC21Oc2cccc3cccc(c23)O1 [DECASPIRONE B]				19				inactive	inactive	
CC(=O)O[C@H]1C=C[C@@H](O)[C@@H]2[C@@H]1C(=O)C=CC21Oc2cccc3cccc(c23)O1 [DECASPIRONE E]	17			30					inactive	
O=C1C=CC2(Oc3cccc4cccc(c34)O2)[C@H]2[C@H]1[C@@H](O)CC[C@H]2O [DECASPIRONE C]		15	28	34	26	> 25	25 (≈ 73.9 µM)	inactive		27
CC(=O)O[C@@H]1C=C[C@H](O)[C@H]2C(=O)C=CC3(Oc4cccc5cccc(c45)O3)[C@@H]21 [DECASPIRONE D]	13		30	30						
